# Published values pooled from the literature.
# Lines come from different studies, so protocols differ.
# Target: Serine/threonine-protein kinase LATS1 (LATS1, Homo sapiens, UniProt O95835)
# Residues used in one study (O95835 1-1130): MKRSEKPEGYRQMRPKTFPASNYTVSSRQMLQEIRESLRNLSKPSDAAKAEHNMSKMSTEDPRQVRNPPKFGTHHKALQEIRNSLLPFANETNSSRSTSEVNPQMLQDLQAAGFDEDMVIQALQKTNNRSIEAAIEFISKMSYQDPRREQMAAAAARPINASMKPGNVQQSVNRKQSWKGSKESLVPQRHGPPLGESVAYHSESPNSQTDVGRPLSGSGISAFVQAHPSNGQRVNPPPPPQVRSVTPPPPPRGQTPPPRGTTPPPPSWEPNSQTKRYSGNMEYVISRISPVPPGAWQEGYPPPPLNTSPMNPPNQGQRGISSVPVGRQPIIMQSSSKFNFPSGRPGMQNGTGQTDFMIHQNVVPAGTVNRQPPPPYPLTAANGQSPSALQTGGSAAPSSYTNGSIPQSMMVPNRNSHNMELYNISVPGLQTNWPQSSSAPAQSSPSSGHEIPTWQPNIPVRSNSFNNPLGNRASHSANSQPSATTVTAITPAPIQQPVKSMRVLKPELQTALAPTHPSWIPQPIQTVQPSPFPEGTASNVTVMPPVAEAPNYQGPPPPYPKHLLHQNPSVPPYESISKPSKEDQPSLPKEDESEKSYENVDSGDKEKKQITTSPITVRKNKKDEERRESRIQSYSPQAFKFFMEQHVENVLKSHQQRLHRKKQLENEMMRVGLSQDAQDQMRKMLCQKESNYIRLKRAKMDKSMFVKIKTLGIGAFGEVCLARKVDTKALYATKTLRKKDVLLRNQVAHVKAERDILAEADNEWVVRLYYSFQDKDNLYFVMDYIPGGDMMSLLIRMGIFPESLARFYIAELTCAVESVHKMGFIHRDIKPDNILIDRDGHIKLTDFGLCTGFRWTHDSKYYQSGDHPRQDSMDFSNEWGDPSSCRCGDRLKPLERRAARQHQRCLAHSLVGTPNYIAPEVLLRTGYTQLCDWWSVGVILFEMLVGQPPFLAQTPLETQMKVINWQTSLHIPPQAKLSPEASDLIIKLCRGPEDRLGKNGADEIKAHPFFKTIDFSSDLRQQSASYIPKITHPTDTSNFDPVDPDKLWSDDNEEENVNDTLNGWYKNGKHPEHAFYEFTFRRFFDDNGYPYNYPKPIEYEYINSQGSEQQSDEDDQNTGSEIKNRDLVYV
Compound,test,conditions,remaining binding [%]
CN(C)c1ncc(F)c(-c2cnn3ncccc23)n1,binding,1 µM,100
COc1cc(-c2cn(C3CCc4c(F)cccc4N(CC(F)(F)F)C3=O)nn2)ccc1-n1cnc(C)c1 (stereo not drawn),"cell-free assay, competition with immobilised ligand",1 µM,93
Nc1ncc2c(n1)-c1c([nH]c3ccc(C#CC4CC4)cc13)CCCC2,"binding, competition with immobilised ligand",1 µM,92
O=C(NCC1CCOCC1)c1n[nH]cc1NC(=O)c1c(F)cccc1F,"binding, competition with immobilised ligand",1 µM,100
c1cncc(-c2cccc(Nc3nccc(NC4CCCCC4)n3)c2)c1,"binding, competition with immobilised ligand",10 µM,19
CCOCCn1cc(C(=O)Nc2ccc(-n3nc(-c4cccnc4)cc3C(F)(F)F)cn2)ccc1=O,"cell-free assay, competition with immobilised ligand",1 µM,69
C[C@H]1CCN(c2nccc(-c3cnn4ncccc34)n2)C1,binding,1 µM,100
O=C(Nc1ccc(Oc2ccc(F)cc2)cc1)N1CCc2ncccc2[C@H]1c1ccc(F)cc1,"cell-free assay, competition with immobilised ligand",1 µM,86
CN(CCCC(F)(F)F)c1nccc(-c2cnn3ncccc23)n1,binding,1 µM,78
O=C(c1ccc(Nc2ncc(Cl)c(-c3cc4ccccc4s3)n2)cc1)N1CCC(N2CCCC2)CC1,"binding, competition with immobilised ligand",1 µM,60
CN(C)c1ncnc(-c2ccc3nc(Nc4cc(CN5CCN(C(=O)CC(F)(F)F)CC5)ccn4)[nH]c3c2)c1Cl,"cell-free assay, competition with immobilised ligand",1 µM,95
Cc1cnc(Nc2ccc(C(=O)N3CCC(N4CCCC4)CC3)cc2)nc1-c1cc2ccccc2s1,"binding, competition with immobilised ligand",1 µM,89
C[C@@H](c1ccc(-n2cnc3c(N)ncnc32)cc1)N1CCc2nn(C)c(Cc3ccccc3)c2C1=O,"binding, competition with immobilised ligand",0.1 µM,100
CCCCN(CCCC)C(=O)CN1C[C@@H](c2cc(OC)c3c(c2)OCO3)[C@H](C(=O)O)[C@H]1CC(C)(C)CCC,"cell-free assay, competition with immobilised ligand",1 µM,75.2
N[C@H]1CCN(c2nccc(-c3cnn4ncccc34)n2)C1,binding,1 µM,100
CCN1CCN(Cc2ccc(C(=O)Nc3ccc(C)c(Oc4ccc5c(c4)CC(=O)N5)c3)cc2C(F)(F)F)CC1,"binding, competition with immobilised ligand",1 µM,94
Cc1nc(Cc2cccc(C(F)(F)F)c2)sc1-c1ccc(C(N)=O)nc1,"cell-free assay, competition with immobilised ligand",1 µM,100
CN(C)c1nccc(-c2cnc3ncccn23)n1,binding,1 µM,100
O=C(NCCCN1CCOCC1)c1ccc(Nc2ncc(Cl)c(-c3ccc(Cl)s3)n2)cc1,"binding, competition with immobilised ligand",1 µM,42
CN(C)c1nccc(-c2cnn3ncccc23)n1,binding,1 µM,100
CNC(=O)[C@@H]1CC[C@@H](n2c(-c3ccc4cnccc4c3)nc3ccc(C(=O)NCc4cccc(C(N)=O)c4)cc32)C1,"binding, competition with immobilised ligand",1 µM,100
